Rows were chosen to be rich in hits. Some 1.5% of all compounds tested hit in one or more screens of this group.
MLL AF4-AF9 inh: inhibitors of human MLL-AF4/AF9 interaction; actives 0.47% (n = 350,000); AlphaScreen, biotin-AF4 peptide binding to FLAG-AF9; P42568; inhibition, % at 10 µM;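 active means every replicate reaching a set inhibition limit, whatever the replicate mean, cut at about 25% in these data; inconclusive means mean inhibition reaches that limit but some replicates miss it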
Target sequence (P42568 whole entry, looked up): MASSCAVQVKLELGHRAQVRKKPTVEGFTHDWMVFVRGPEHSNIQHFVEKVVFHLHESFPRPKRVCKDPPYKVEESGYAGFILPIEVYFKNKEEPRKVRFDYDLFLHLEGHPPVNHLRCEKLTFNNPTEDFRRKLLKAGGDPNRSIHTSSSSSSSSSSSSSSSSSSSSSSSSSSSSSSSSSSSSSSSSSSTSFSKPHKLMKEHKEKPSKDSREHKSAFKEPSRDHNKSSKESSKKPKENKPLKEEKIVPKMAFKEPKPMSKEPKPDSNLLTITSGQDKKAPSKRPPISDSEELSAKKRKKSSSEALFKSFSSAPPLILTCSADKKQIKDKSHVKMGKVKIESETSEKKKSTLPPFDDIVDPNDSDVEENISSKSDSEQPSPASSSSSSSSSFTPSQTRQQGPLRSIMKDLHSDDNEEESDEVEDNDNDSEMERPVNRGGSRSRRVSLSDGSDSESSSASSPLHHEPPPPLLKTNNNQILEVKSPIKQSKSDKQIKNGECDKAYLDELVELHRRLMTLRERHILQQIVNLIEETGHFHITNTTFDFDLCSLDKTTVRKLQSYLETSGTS
RAD52 anneal inh: inhibitors of human RAD52 DNA annealing. P43351. recombinant RAD52 DNA annealing, FRET fluorescence. inhibition, % at 18.7 µM. actives 0.46% (n = 360,000). AID 651710;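 active means every replicate showing at least 50% inhibition; inconclusive means mean inhibition at least 50% but not in every replicate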
ERAP1 HTS inh: ERAP1 (human) enzyme inhibition; recombinant ERAP1, Leu-AMC fluorescence, 60 min; inhibition, % at 10.7 µM; actives 0.15% (n = 340,000); AID 652197;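 active means mean replicate inhibition of at least 30%, or all replicates individually reaching that 30% level; inactive means mean below 30% and not every replicate reaching it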
INS-1E GSIS act: primary screen for activators of insulin secretion dependent on glucose, INS-1E cells, GLuc reporter luminescence; INS-1E GLuc reporter insulin secretion, 2-3 h; activation, % at 16.6 µM; actives 0.61% (n = 370,000); AID 743287;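 active means lowest replicate activation of at least 40%, so every replicate reaches that level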
S100A4 inh HTS: S100A4-myosin IIA interaction inhibition; S100A4/TAMRA-MyoIIA peptide fluorescence polarization; actives 0.14% (n = 360,000); P26447; inhibition, % at 10.7 µM;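 active means mean inhibition of at least 70% across replicates, with every replicate also reaching that level; inconclusive means mean inhibition reaches 70% but some replicates fall short; inactive means mean inhibition below 70%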
Target sequence (P26447 whole entry, looked up): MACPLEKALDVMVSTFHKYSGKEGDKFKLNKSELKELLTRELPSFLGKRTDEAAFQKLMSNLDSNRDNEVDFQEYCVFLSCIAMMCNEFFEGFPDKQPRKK
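Test system – S100A4 monomer (human) · Compound – single-point compound testing · Schedule – 5 min incubation before reading · Probe or stimulus – TAMRA-labelled myosin IIA heavy-chain peptide probe, 5 nM · Benchmarks – neutral control DMSO, positive control TFP · Medium – Calcium-containing HEPES buffer, pH 7.2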
RAD52 DNA ctr: binds DNA, flagging false RAD52 inhibitor hits | shares compounds with RAD52 anneal inh | Salmon sperm DNA/acridine orange FP displacement, DNA binding | actives 8% (n = 1,000) | AC50, µM;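 active means fitted half-maximal concentration for signal loss at or below twice the highest dose tested, in every separate run, actives reach about 64 µM in these data; inconclusive means runs disagree, or flat partial signal loss, or poor fit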
Large screens that a line does not name were inactive (follow-up assays come after a bar, where shown); ! = not confirmed by another sample.

CCN(CC)CCOC(=O)c1ccc(N/C=C(/C#N)c2nc(-c3ccc(OC)c(OC)c3)cs2)cc1	RAD52 anneal inh 70, INS-1E GSIS act 56 (no result: ERAP1 HTS inh) | RAD52 DNA ctr inactive
CC(C)NC(=O)Nc1ccc2c(c1)C(=O)N(C)C[C@H](C)[C@@H](CN(C)S(C)(=O)=O)O2	none (no result: MLL AF4-AF9 inh, RAD52 anneal inh, ERAP1 HTS inh, S100A4 inh HTS)
Cc1ccc(-c2nc(NCCCN(C)C)c3ccccc3n2)cc1	RAD52 anneal inh 83.7 | RAD52 DNA ctr inactive
O=C(NCC1CCCO1)c1nnc(Cc2ccc(F)cc2)o1 (stereo not given)	RAD52 anneal inh 53 | RAD52 DNA ctr inactive
COc1ccc(-c2ccc(C#N)c(SCC(=O)NC3CC3)n2)cc1OC	none (no result: INS-1E GSIS act)
CCC(=O)N[C@H]1C=C[C@H](CC(=O)NCC2CC2)O[C@@H]1CO	none
CC(C(=O)c1ccc(-c2ccccc2)cc1)[n+]1cccc(NC(=O)c2ccccc2)c1 (stereo not given)	MLL AF4-AF9 inh inconclusive, RAD52 anneal inh 57.5 (no result: ERAP1 HTS inh) | RAD52 DNA ctr inactive
CCCCN(CC)CCNC(=O)c1cc2c(-c3ccc(Cl)cc3)nn(C)c2s1	RAD52 anneal inh 50.5, INS-1E GSIS act 67.3 | RAD52 DNA ctr inactive
C[C@H](CO)N1C[C@H](C)[C@@H](CN(C)S(C)(=O)=O)Oc2ccc(NC(=O)Nc3cccc4ccccc34)cc2CC1=O	none (no result: INS-1E GSIS act)
COCC#Cc1ccc2c(c1)O[C@H](CN(C)CC1CC1)[C@H](C)CN([C@@H](C)CO)S2(=O)=O	none
CCC(=O)c1ccc2c(c1)N(CCCN(C)C)c1ccccc1S2	RAD52 anneal inh 70 (no result: INS-1E GSIS act) | RAD52 DNA ctr inactive
NCC[C@@H]1CC[C@H](NC(=O)C2CC2)[C@@H](CO)O1	none
NC(=O)[C@@H]1CCCCNc2c(F)cc([N+](=O)[O-])cc2C(=O)N[C@@H](CCCN=C(N)N)C(=O)NCC(=O)N1	RAD52 anneal inh 61 | RAD52 DNA ctr inactive
CCN1CCN(c2ccc(N=Cc3ccccc3O)cc2)CC1	MLL AF4-AF9 inh 57, RAD52 anneal inh 99 | RAD52 DNA ctr inactive
O=C(C[C@@H]1CC[C@H](NC(=O)C2CCC2)[C@@H](CO)O1)NC1CCC1	none
Cn1cccc1/C=C1\SC(=Nc2ccc(O)cc2)NC1=O	none (no result: ERAP1 HTS inh)
COC(=O)C1=CO[C@@H](O[C@@H]2O[C@H](CO)[C@@H](O)[C@H](O)[C@H]2O)C2C(CO)=CCC12 (stereo not given in full)	none (no result: ERAP1 HTS inh)
COc1ccc(OCC(O)CN2CCC(CN3C(=O)c4cccc5cccc(c45)C3=O)CC2)cc1 (stereo not given)	RAD52 anneal inh 96 | RAD52 DNA ctr inactive
O=C(C[C@@H]1C=C[C@H](NC(=O)Cc2ccccn2)[C@H](CO)O1)NCCc1ccccc1	none
CSC1SCC2C(=O)N(C)C(C(C)C)C(=O)OCC(NC(=O)c3cnc4ccccc4n3)C(=O)NC(C)C(=O)N(C)C1C(=O)N(C)C(C(C)C)C(=O)OCC(NC(=O)c1cnc3ccccc3n1)C(=O)NC(C)C(=O)N2C (stereo not given)	RAD52 anneal inh 72.5 | RAD52 DNA ctr inactive
COc1ccc(NC(=O)Nc2ccc3c(c2)C(=O)N([C@H](C)CO)C[C@@H](C)[C@@H](CN(C)Cc2ccc4c(c2)OCO4)OCCCC[C@H](C)O3)cc1	RAD52 anneal inh 59! | RAD52 DNA ctr inactive
Cc1ccc(C(=O)c2oc3ccc(Cl)cc3c2NC(=O)CN2CCN(C)CC2)cc1	MLL AF4-AF9 inh 31, RAD52 anneal inh 82 | RAD52 DNA ctr inactive
CN(C)CCCNc1nc2cc(-c3cnn(C)c3)sc2c(=O)n1C	MLL AF4-AF9 inh inconclusive, RAD52 anneal inh 59.3 | RAD52 DNA ctr inactive
CCOC(=O)C(C)Oc1cccc2c(=O)n(CC(=O)Nc3cccc(OC)c3)ccc12 (stereo not given)	none
Cc1cc(-n2c(C)c3c(C)nnc(C)c3c2C)ccc1N	RAD52 anneal inh 66 (no result: INS-1E GSIS act) | RAD52 DNA ctr inactive
c1ccc(Nc2nc(NCC3CCCO3)c3ccccc3n2)cc1 (stereo not given)	none
Cc1cccc2nc(-c3ccccc3)c(-c3ccc(CN4CCC(c5nc6ccccc6[nH]5)CC4)cc3)nc12	RAD52 anneal inh 60 (no result: MLL AF4-AF9 inh) | RAD52 DNA ctr inactive
COc1ccc(-c2nc3c(C(=O)NCCN(C)C)cccc3c3ccccc23)cc1	RAD52 anneal inh 101 (no result: INS-1E GSIS act) | RAD52 DNA ctr inconclusive
CC[C@H](C)Cc1cn([C@@H](CCCCN)C(=O)NCCCCCCCCCCC(=O)N2CCNCC2)nn1	MLL AF4-AF9 inh inconclusive, RAD52 anneal inh 77, INS-1E GSIS act 40 | RAD52 DNA ctr inactive
C#CCOCCOCCOCCNc1nc(N2CCN(C(=O)CCCCCCCCCCNC(=O)[C@H](CCCCN)n3cc(CCO)nn3)CC2)nc(N2CCN(C(=O)CCCCCCCCCCNC(=O)[C@H](CCCCN)n3cc(CCCC(=O)O)nn3)CC2)n1	MLL AF4-AF9 inh 55, RAD52 anneal inh 52 (no result: INS-1E GSIS act) | RAD52 DNA ctr inactive
COCC(=O)Nc1ccc2c(c1)OC[C@@H](C)N(C(=O)C1CCCC1)C[C@H](C)[C@H](OC)CN(C)C2=O	none (no result: MLL AF4-AF9 inh, RAD52 anneal inh, ERAP1 HTS inh, S100A4 inh HTS)
NS(=O)(=O)c1ccc(Oc2ccc(S(N)(=O)=O)cc2)cc1	none
c1ccc(-c2cc(NCCN3CCCCC3)c3ccccc3n2)cc1	RAD52 anneal inh 89 | RAD52 DNA ctr inactive
O=C(NCC[C@@H]1CC[C@H](NC(=O)C2CCCC2)[C@@H](CO)O1)c1cc(Cl)cc(Cl)c1	none
Cc1cc(C)c(CN2CCN(CCCn3cnc(C(=O)Nc4ccc(C)c(C)c4)n3)CC2)c(C)c1	RAD52 anneal inh 56 | RAD52 DNA ctr inactive
[O-]/[N+](=C\c1ccccc1)c1ccccc1	none
COc1ccc2c(c1OC)c(=O)n1c3ccc(OC(C)C(=O)NCCN4CCOCC4)cc3c3ccnc2c31 (stereo not given)	RAD52 anneal inh 66 | RAD52 DNA ctr inconclusive
COc1ccc2c3c([nH]c2c1)[C@@H](CO)N(C(=O)NC(C)C)CC31CN(C(=O)C2CCCCC2)C1	none
Cn1c(N)c(C(=O)Nc2ccccc2F)sc1=S	none (no result: MLL AF4-AF9 inh)
O=C(Nc1ccc(F)cc1)N1CC(=O)N2[C@H](CO)[C@@H](c3ccc(-c4ccc(F)cc4)cc3)[C@@H]2C1	none
CCN1CCN(Cc2ccc(NC(=O)c3ccc(C)c(NC(=O)c4nccnc4N)c3)cc2C(F)(F)F)CC1	RAD52 anneal inh 67 | RAD52 DNA ctr inactive
